This passage reports IC50 results from ChEMBL document CHEMBL1131521, “Structure-activity relationships for 1-phenylbenzimidazoles as selective ATP site inhibitors of the platelet-derived growth factor receptor” (J Med Chem, 1998).

Assay [1] deals with Fibroblast growth factor receptor 1 (Homo sapiens, UniProt P11362). Put plainly: Inhibition of phosphorylation of a random glutamate/tyrosine copolymer in lysates of transfected Sf9 insect cells overexpressing human fibroblast growth factor receptor 1. In short, it runs like this: (§1)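 Kinase source was lysate of transfected Sf9 insect cells overexpressing the receptor. Substrate was a random glutamate/tyrosine (4:1) copolymer, and the read-out was its phosphorylation. IC50 was the drug concentration (µM) giving inhibition.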
Fibroblast growth factor receptor 1, sequence (P11362 whole entry): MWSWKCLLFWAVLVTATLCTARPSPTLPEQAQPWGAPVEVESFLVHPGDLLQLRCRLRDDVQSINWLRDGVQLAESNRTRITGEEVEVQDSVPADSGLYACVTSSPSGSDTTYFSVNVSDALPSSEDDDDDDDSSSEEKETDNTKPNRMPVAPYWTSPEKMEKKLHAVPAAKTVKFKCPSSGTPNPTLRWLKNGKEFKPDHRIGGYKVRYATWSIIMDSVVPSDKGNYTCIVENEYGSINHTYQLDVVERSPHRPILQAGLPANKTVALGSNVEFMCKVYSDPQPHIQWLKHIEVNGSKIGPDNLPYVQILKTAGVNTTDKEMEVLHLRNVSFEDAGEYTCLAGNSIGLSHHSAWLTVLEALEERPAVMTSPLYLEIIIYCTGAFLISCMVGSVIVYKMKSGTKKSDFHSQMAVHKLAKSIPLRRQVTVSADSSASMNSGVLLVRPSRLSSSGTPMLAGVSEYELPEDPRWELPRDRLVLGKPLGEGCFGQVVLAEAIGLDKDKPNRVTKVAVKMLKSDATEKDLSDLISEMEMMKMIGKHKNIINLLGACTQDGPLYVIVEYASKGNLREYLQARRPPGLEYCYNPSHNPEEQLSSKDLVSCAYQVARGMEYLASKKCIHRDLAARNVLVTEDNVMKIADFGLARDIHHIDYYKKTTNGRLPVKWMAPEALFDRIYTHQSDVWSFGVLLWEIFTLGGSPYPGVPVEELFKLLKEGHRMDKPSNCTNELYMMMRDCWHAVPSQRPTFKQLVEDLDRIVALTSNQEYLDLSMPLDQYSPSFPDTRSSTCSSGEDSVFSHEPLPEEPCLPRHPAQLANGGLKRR

The target in assay [2] is Platelet-derived growth factor receptor beta (Mus musculus, UniProt P05622). The assay can be described thus: Inhibition of phosphorylation of a random glutamate/tyrosine copolymer in lysates of transfected Sf9 insect cells overexpressing mouse platelet-derived growth factor receptor beta. In a few lines: as §1
Platelet-derived growth factor receptor beta, sequence (P05622 whole entry): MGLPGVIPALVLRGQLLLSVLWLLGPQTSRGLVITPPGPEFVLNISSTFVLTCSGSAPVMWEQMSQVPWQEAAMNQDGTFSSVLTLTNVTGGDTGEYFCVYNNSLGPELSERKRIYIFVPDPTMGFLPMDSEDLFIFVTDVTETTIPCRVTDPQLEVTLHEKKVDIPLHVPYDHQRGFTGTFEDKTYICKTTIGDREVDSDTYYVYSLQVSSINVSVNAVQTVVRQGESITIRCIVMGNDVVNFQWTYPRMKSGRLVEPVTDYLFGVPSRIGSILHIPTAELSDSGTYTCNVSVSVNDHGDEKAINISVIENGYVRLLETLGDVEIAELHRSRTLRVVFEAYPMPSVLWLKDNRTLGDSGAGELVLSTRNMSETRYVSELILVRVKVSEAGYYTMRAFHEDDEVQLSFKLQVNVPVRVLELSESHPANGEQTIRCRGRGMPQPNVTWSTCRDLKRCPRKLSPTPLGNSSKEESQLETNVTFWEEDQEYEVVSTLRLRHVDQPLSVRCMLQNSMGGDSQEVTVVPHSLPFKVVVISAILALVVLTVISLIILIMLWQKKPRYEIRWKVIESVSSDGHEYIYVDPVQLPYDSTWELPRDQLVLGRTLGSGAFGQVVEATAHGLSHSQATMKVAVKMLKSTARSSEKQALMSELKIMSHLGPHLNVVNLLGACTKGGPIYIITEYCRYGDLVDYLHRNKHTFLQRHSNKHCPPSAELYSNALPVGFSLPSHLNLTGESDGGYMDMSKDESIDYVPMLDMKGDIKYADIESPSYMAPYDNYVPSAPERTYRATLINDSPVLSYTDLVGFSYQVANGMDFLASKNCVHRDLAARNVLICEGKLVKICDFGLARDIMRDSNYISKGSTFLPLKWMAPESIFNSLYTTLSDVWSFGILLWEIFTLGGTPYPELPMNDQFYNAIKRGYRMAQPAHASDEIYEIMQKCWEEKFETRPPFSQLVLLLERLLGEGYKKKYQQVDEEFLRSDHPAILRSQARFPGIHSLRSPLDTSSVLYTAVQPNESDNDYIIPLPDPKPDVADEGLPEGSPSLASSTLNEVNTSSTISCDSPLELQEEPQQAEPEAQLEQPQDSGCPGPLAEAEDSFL
In assay [3] the target is Platelet-derived growth factor receptor (PDGFr) (Rattus norvegicus, UniProt P20786+Q05030). The assay can be described thus: Inhibition of PDGF-stimulated Platelet-derived growth factor receptor autophosphorylation in rat aorta vascular smooth muscle cells. Type of assay: functional. In short, it runs like this:
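Rat aortic vascular smooth muscle cells, serum-starved, were exposed to compound for 2 h before stimulation with PDGF-BB at 25 ng/mL. Cell lysates or immunoprecipitates were analysed by Western blot with anti-phosphotyrosine antibody.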

pIC50: −log10 of the molar value. Bounds are passed on as bounds.

Usually pIC50 stands for −log10 of the IC50, conventionally taken in molar units. A high value points to a small IC50. In the case of `Clc1ccccc1-n1cnc2ccccc21`, the pIC50 in assay [1] and in assay [2] was under 4.30 throughout.
In the case of `O=Cc1ccc(-n2cnc3ccccc32)cc1`, the negative logarithm of the IC50 (pIC50) was under 4.30 in assay [1] and 4.89 in assay [2].
For `O=C(O)c1ccc(-n2cnc3ccccc32)cc1` the same measures were under 4.30 and under 4.30.
For `O=Cc1ccccc1-n1cnc2ccccc21`, the pIC50 in assay [1] and in assay [2] was under 4.30 each time.
On to `c1ccc(-n2cnc3cccnc32)cc1`, for which the negative-log IC50 (pIC50) in assay [1] is under 4.30; in assay [2], 4.55.
For `Nc1cccc2c1ncn2-c1ccccc1` the same measures were under 4.30 and under 4.30.
For `Nc1ccc2ncn(-c3ccccc3)c2c1` the same measures were under 4.30 and 4.64.
For `O=C(O)c1cccc(-n2cnc3ccccc32)c1` the same measures were under 4.30 and under 4.30.
For the compound `Cc1cccc(-n2cnc3ccccc32)c1`, the pIC50 in assay [1] was under 4.30; in assay [2] it was 4.55.
For `c1ccc(-n2cnc3ccccc32)nc1` the same measures were under 4.30 and under 4.30.
With `CC(=O)c1ccc2c(c1)ncn2-c1ccccc1`, the pIC50 in assay [2] is 6.07.
As usually defined, the IC50 is the midpoint of a concentration-inhibition curve. A lower IC50 goes with higher potency. Compound `COc1ccc2ncn(-c3ccccc3)c2c1` showed a pIC50 in assay [1] of under 4.30. This compound yielded an IC50 in assay [3] of over 10 µM.
As to `Cc1cccc2c1ncn2-c1ccccc1`, the pIC50 in assay [1] and in assay [2] was under 4.30 in each case.
For the compound `COc1cccc(-n2cnc3ccccc32)c1`, the results for the pIC50 in assay [1] and in assay [2] were 4.30 and 4.60, respectively.
For `Clc1cccc2c1ncn2-c1ccccc1` the same measures were under 4.30 and under 4.30.
For the compound `c1ccc(-n2nnc3ccccc32)cc1`, the pIC50 in assay [1] and in assay [2] was under 4.30 throughout.
Turning to `NC(=O)c1cccc2c1ncn2-c1ccccc1`, the pIC50 in assay [1] and in assay [2] was under 4.30 each time.
Compound `Cc1ccc2c(c1)ncn2-c1ccccc1` had a pIC50 in assay [1] of 4.30.
Turning to `Cc1ccc(-n2cnc3ccccc32)cc1`, the pIC50 in assay [1] and in assay [2] was under 4.30 each time.
As to `Nc1cccc(-n2cnc3ccccc32)c1`, in assay [1], the pIC50 is under 4.30.
Consider `c1ccc(-c2nc3ccccc3[nH]2)cc1`, for which the pIC50 in assay [1] and in assay [2] was under 4.30 in each case.
Turning to `Nc1cccc2ncn(-c3ccccc3)c12`, the negative logarithm of the IC50 (pIC50) in assay [1] and in assay [2] was under 4.30 in each case.
With `O=[N+]([O-])c1cccc2ncn(-c3ccccc3)c12`, the pIC50 in assay [1] was 4.40; in assay [2], under 4.30.
For `O=[N+]([O-])c1ccccc1-n1cnc2ccccc21` the same measures were under 4.30 and under 4.30.
`O=Cc1ccc2c(c1)ncn2-c1ccccc1` gave a pIC50 in assay [1] of under 4.30.
Consider `CC(=O)c1ccccc1-n1cnc2ccccc21`, for which the pIC50 in assay [1] and in assay [2] was under 4.30 throughout.
As to `COc1ccc(-n2cnc3ccccc32)cc1`, the negative logarithm of the IC50 (pIC50) in assay [1] is under 4.30; in assay [2], 4.89.
For `c1cncc(-n2cnc3ccccc32)c1` the same measures were under 4.30 and under 4.30.
For `Nc1nc2ccccc2n1-c1ccccc1` the same measures were under 4.30 and under 4.30.
In assay [3], `COc1ccc2c(c1)ncn2-c1ccccc1` returned an IC50 of 1.9 µM. The pIC50 in assay [2] is 6.37.
In assay [1], `c1ccc(-n2cnc3ccccc32)cc1` showed a pIC50 of under 4.30. Further, the IC50 in assay [3] came out at 2.3 µM.
`O=[N+]([O-])c1cccc(-n2cnc3ccccc32)c1`: the negative logarithm of the IC50 (pIC50) in assay [1] was 4.46; in assay [2], 4.80.
For `Oc1ccc2c(c1)ncn2-c1ccccc1`, the IC50 in assay [3] is 0.13 µM. Besides, the pIC50 in assay [2] was 6.36.
In turn, `Clc1ccc2ncn(-c3ccccc3)c2c1` had a pIC50 in assay [1] of under 4.30.
For the compound `COc1ccccc1-n1cnc2ccccc21`, the pIC50 in assay [1] and in assay [2] was under 4.30 each time.
With `O=[N+]([O-])c1ccc2ncn(-c3ccccc3)c2c1`, the pIC50 is 4.41 in assay [1] and 4.30 in assay [2].
For `NC(=O)c1cccc2ncn(-c3ccccc3)c12` the same measures were under 4.30 and under 4.30.
With `COC(=O)c1ccc2ncn(-c3ccccc3)c2c1`, the pIC50 in assay [1] was under 4.30.
On to `COC(=O)c1cccc2ncn(-c3ccccc3)c12`, for which the negative-log IC50 (pIC50) in assay [1] and in assay [2] was under 4.30 throughout.
Regarding `CC(=O)c1ccc(-n2cnc3ccccc32)cc1`, the results for the pIC50 in assay [1] and in assay [2] were under 4.30 and 4.62, respectively.
For `Clc1ccc(-n2cnc3ccccc32)cc1` the same measures were under 4.30 and 4.30.
For `NC(=O)c1ccc2ncn(-c3ccccc3)c2c1` the same measures were under 4.30 and 4.60.
For `Cc1ccccc1-n1cnc2ccccc21` the same measures were under 4.30 and under 4.30.
As to `COc1cccc2c1ncn2-c1ccccc1`, the negative-log IC50 (pIC50) in assay [1] is under 4.30; in assay [2] it was 4.30.
For `O=C(O)c1cccc2ncn(-c3ccccc3)c12` the same measures were under 4.30 and under 4.30.
For `CC(=O)c1cccc(-n2cnc3ccccc32)c1` the same measures were under 4.30 and 4.72.
As to `COC(=O)c1ccc2c(c1)ncn2-c1ccccc1`, the IC50 in assay [3] stood at 0.15 µM. This compound showed a negative logarithm of the IC50 (pIC50) in assay [2] of 6.08.
In the case of `NC(=O)c1ccc(-n2cnc3ccccc32)cc1`, the negative logarithm of the IC50 (pIC50) was under 4.30 in assay [1] and 4.64 in assay [2].
For `c1ccc2c(c1)ncn2-c1ccncc1` the same measures were under 4.30 and 4.92.
For `c1ccc(-n2ncc3ccccc32)cc1` the same measures were under 4.30 and under 4.30.
Compound `NC(=O)c1ccc2c(c1)ncn2-c1ccccc1` had a negative-log IC50 (pIC50) in assay [2] of 4.80.
Turning to `Oc1ccc2ncn(-c3ccccc3)c2c1`, the pIC50 in assay [1] was under 4.30.
`O=[N+]([O-])c1ccc(-n2cnc3ccccc32)cc1`: the pIC50 in assay [1] is under 4.30; in assay [2], 4.52.
For `NC(=O)c1ccccc1-n1cnc2ccccc21` the same measures were under 4.30 and under 4.30.
For `Clc1cccc(-n2cnc3ccccc32)c1` the same measures were 4.30 and 4.33.
For `c1ccc(Cn2cnc3ccccc32)cc1` the same measures were under 4.30 and under 4.30.
For the compound `O=[N+]([O-])c1ccc2c(c1)ncn2-c1ccccc1`, the pIC50 in assay [1] is under 4.30; in assay [2], 4.80.
Take `O=Cc1cccc(-n2cnc3ccccc32)c1`: in assay [1], the pIC50 was 4.30.
As to `COc1cccc2ncn(-c3ccccc3)c12`, the pIC50 was 4.30 in assay [1] and 4.43 in assay [2].
For `Oc1nc2ccccc2n1-c1ccccc1` the same measures were under 4.30 and under 4.30.
Turning to `N#Cc1cccc(-n2cnc3ccccc32)c1`, the negative logarithm of the IC50 (pIC50) in assay [1] and in assay [2] was under 4.30 throughout.
Consider `O=C(c1ccccc1)n1cnc2ccccc21`, for which the negative logarithm of the IC50 (pIC50) in assay [1] and in assay [2] was under 4.30 in each case.
In the case of `O=C(O)c1ccccc1-n1cnc2ccccc21`, the negative-log IC50 (pIC50) in assay [1] and in assay [2] was under 4.30 in each case.
On to `Nc1ccccc1-n1cnc2ccccc21`, for which the pIC50 in assay [1] and in assay [2] was under 4.30 each time.
With `c1ccc(-n2ccc3ccccc32)cc1`, the pIC50 in assay [1] and in assay [2] was under 4.30 throughout.
Turning to `CCOC(=O)c1ccccc1-n1cnc2ccccc21`, the pIC50 in assay [1] and in assay [2] was under 4.30 in each case.
As to `N#Cc1ccc(-n2cnc3ccccc32)cc1`, the pIC50 in assay [1] is under 4.30; in assay [2], 4.80.
For `O=C(O)c1ccc2ncn(-c3ccccc3)c2c1` the same measures were 4.30 and 4.30.
Regarding `Oc1cccc2c1ncn2-c1ccccc1`, the results for the pIC50 in assay [1] and in assay [2] were under 4.30 and 4.96, respectively. For the same compound, in assay [3], the IC50 is over 10 µM.
Consider `O=C(O)c1cccc2c1ncn2-c1ccccc1`, for which the pIC50 in assay [1] and in assay [2] was under 4.30 throughout.
With `Cc1nc2ccccc2n1-c1ccccc1`, the pIC50 in assay [1] and in assay [2] was under 4.30 throughout.
For `CCOC(=O)c1cccc(-n2cnc3ccccc32)c1`, the pIC50 in assay [1] and in assay [2] was under 4.30 throughout.
Regarding `Oc1ccccc1-n1cnc2ccccc21`, the pIC50 in assay [1] and in assay [2] was under 4.30 in each case.
On to `N#Cc1ccccc1-n1cnc2ccccc21`, for which the pIC50 in assay [1] and in assay [2] was under 4.30 each time.
`Oc1cccc2ncn(-c3ccccc3)c12`: the negative logarithm of the IC50 (pIC50) is 4.30 in assay [1] and under 4.30 in assay [2].
In the case of `c1ccc(C2=Nc3ccccc3NCC2)cc1`, the pIC50 in assay [1] and in assay [2] was under 4.30 in each case.
Take `O=[N+]([O-])c1cccc2c1ncn2-c1ccccc1`: the pIC50 in assay [1] and in assay [2] was under 4.30 each time.
Take `Nc1ccc(-n2cnc3ccccc32)cc1`: the negative logarithm of the IC50 (pIC50) in assay [1] is under 4.30. The compound further returned a half-maximal inhibitory concentration (IC50) in assay [3] of 2 µM.
With `Clc1cccc2ncn(-c3ccccc3)c12`, the pIC50 in assay [1] and in assay [2] was under 4.30 throughout.
Consider `COC(=O)c1cccc2c1ncn2-c1ccccc1`, for which the negative logarithm of the IC50 (pIC50) in assay [1] and in assay [2] was under 4.30 in each case.
With `Cc1cccc2ncn(-c3ccccc3)c12`, the negative-log IC50 (pIC50) in assay [1] and in assay [2] was under 4.30 throughout.
In the case of `NC(=O)c1cccc(-n2cnc3ccccc32)c1`, the pIC50 in assay [1] and in assay [2] was under 4.30 throughout.
Turning to `COC(=O)c1ccc(-n2cnc3ccccc32)cc1`, in assay [1], the negative logarithm of the IC50 (pIC50) is 4.30.
For `Cc1ccc2ncn(-c3ccccc3)c2c1`, the pIC50 is under 4.30 in assay [1] and 4.40 in assay [2].
